Measured values reported in ChEMBL document CHEMBL1157852, “Modulation of doxorubicin activity in cancer cells by conjugation with fatty acyl and terpenyl hydrazones” (Eur J Med Chem, 2010).
Calls of active or inactive are those of the source. The calls are words filed in the database; no cut-off is given here.

Experiments:
Nucleic Acid = assay: Binding affinity to Escherichia coli pBR322 DNA assessed as effect on DNA electrophoretic mobility at 5 to 25 uM after 24 hrs; format: nucleic-acid assay
Summary of the method: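 pBR322 plasmid DNA from a TE stock incubated with compound at 0, 5, 10 and 25 µM, in the dark at 37 °C for 24 h. Samples run on 1% agarose gel in 0.5× TBE for 4 h at 66 V. Read-out: shifts in mobility of the open circular and covalently closed circular forms.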

[1] = Cytotoxicity against human 518A2 cells after 24 hrs by MTT assay; format: functional, cell-based; settings: 518A2, 24 h
Summary of the method: (§1)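 MTT assay. Cells seeded and cultured 24 h, then exposed to compound for 24, 48 or 72 h. MTT added to a final 0.05% (HL-60, 518A2) or 0.1% (KB-V1, MCF-7) for 2 h. Formazan dissolved in 10% SDS/DMSO with 0.6% acetic acid; absorbance read at 570 nm against 630 nm background. Viability taken relative to untreated controls (100%). IC50 from concentration-response curves, mean ± SD of four independent experiments.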

HL-60 [2] = assay: Cytotoxicity against human HL60 cells after 24 hrs by MTT assay; format: functional, cell-based; settings: HL-60, 24 h; summary of the method: as §1
HL-60 [3] = assay: Cytotoxicity against human HL60 cells after 48 hrs by MTT assay; format: functional, cell-based; settings: HL-60, 48 h; summary of the method: as §1
HL-60 [4] = assay: Cytotoxicity against human HL60 cells after 72 hrs by MTT assay; format: functional, cell-based; settings: HL-60, 72 h; summary of the method: as §1
[5] = Cytotoxicity against human vinblastine-resistant KBV1 cells after 24 hrs by MTT assay; format: functional, cell-based; settings: KB-V1, 24 h; summary of the method: as §1
[6] = Cytotoxicity against human vinblastine-resistant KBV1 cells after 48 hrs by MTT assay; format: functional, cell-based; settings: KB-V1, 48 h; summary of the method: as §1
[7] = Cytotoxicity against human vinblastine-resistant KBV1 cells after 72 hrs by MTT assay; format: functional, cell-based; settings: KB-V1, 72 h; summary of the method: as §1
MCF7 [8] = assay: Cytotoxicity against human topotecan-resistant MCF7 cells after 24 hrs by MTT assay; format: functional, cell-based; settings: MCF7, 24 h; summary of the method: as §1
MCF7 [9] = assay: Cytotoxicity against human topotecan-resistant MCF7 cells after 72 hrs by MTT assay in presence of […] BCRP inhibitor fumitremorgin C; format: functional, cell-based; settings: MCF7, 72 h
Summary of the method: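 MCF-7/Topo cells grown in E-MEM with 2.2 g/L NaHCO₃, 110 mg/L sodium pyruvate and 5% FCS. Cells were seeded, cultured 24 h, given fumitremorgin C, then exposed to compound for 72 h. MTT was added (final 0.1%) for 2 h, medium discarded, and formazan dissolved in 10% SDS/DMSO with 0.6% acetic acid. A570 (630 background) read versus untreated controls; IC50 from concentration-response curves; four independent experiments, mean ± SD.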

[10] = Cytotoxicity against human doxorubicin-resistant KBV1 cells by MTT assay; format: functional, KB-V1
HL-60 [11] = assay: Induction of apoptosis in human HL60 cells assessed as increase of caspase 3 activity at 5 uM after 4 hrs by luminometric assay; format: functional, cell-based
Summary of the method: (§2)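 HL-60 and 518A2 cells treated with 5 µM compound and sampled at intervals from 1 to 24 h. Lysed in 50 mM Tris-HCl pH 7.4, 150 mM NaCl, 1% Triton X-100 with protease inhibitors for 15 min at 4 °C, spun at 800 g. Protein measured by Bradford. Caspase-3/7, -8 and -9 activities read with luminogenic peptide substrates; reported as relative luminescence.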

HL-60 [12] = assay: Induction of apoptosis in human HL60 cells assessed as increase of caspase 3 activity at 5 uM after 12 hrs by luminometric assay; format: functional, cell-based; summary of the method: as §2
HL-60 [13] = assay: Induction of apoptosis in human HL60 cells assessed as increase of caspase 8 activity at 5 uM after 4 to 24 hrs by luminometric assay; format: functional, cell-based; summary of the method: as §2
HL-60 [14] = assay: Induction of apoptosis in human HL60 cells assessed as increase of caspase 9 activity at 5 uM after 8 hrs by luminometric assay; format: functional, cell-based
Summary of the method: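 HL-60 leukaemia cells were treated with test compound and sampled at intervals from 1 to 24 h. Protein was measured by Bradford. Caspase-9 (Caspase-Glo 8 for line 1) was read from a luminogenic peptide substrate as relative luminescence.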

518A2 [15] = assay: Induction of apoptosis in human 518A2 cells assessed as increase of caspase 8 activity at 5 uM measured up to 12 hrs by luminometric assay; format: functional, cell-based; summary of the method: as §2
518A2 [16] = assay: Induction of apoptosis in human 518A2 cells assessed as increase of caspase 3 activity at 5 uM measured up to 12 hrs by luminometric assay; format: functional, cell-based; summary of the method: as §2
518A2 [17] = assay: Induction of apoptosis in human 518A2 cells assessed as increase of caspase 9 activity at 5 uM after 8 to 12 hrs by luminometric assay; format: functional, cell-based; summary of the method: as §2
HL-60 [18] = assay: Induction of apoptosis in human HL60 cells assessed as increase of ratio of Bax to Bcl-2 mRNA expression at 5 uM after 6 to 18 hrs by RT-PCR analysis; format: functional, cell-based
Summary of the method: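 Real-time PCR of bax and bcl-2 mRNA in HL-60 cells after 6 h and 18 h exposure to test compound. Each gene was normalised to GAPDH, and the bax/bcl-2 expression ratio was reported.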

518A2 [19] = assay: Induction of apoptosis in human 518A2 cells assessed as increase of ratio of Bax to Bcl-2 mRNA expression at 5 uM after 6 to 18 hrs by RT-PCR analysis; format: functional, cell-based
Summary of the method: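 518A2 cells exposed to 5 µM compound for 6 h or 18 h. bax and bcl-2 mRNA quantified by real-time PCR, normalised to GAPDH, and expressed as the bax/bcl-2 ratio.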

518A2 [20] = assay: Induction of apoptosis in human 518A2 cells assessed as appearance of intact mitochondria in cytosol at 5 uM after 6 hrs using JC1 dye relative to control; format: functional
Summary of the method: (§3)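 Mitochondrial membrane potential measured with JC-1. Cells exposed to 5 µM compound for 6 or 18 h, pelleted at 400 g, stained with 0.2× JC-1 at 37 °C for 15 min (HL-60) or 35 min (518A2), washed and resuspended in PBS. Red fluorescence (ex 585/em 590 nm) and green (ex 510/em 527 nm) read; red/green ratio relative to untreated controls (100%). Mean ± SD, four independent experiments.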

HL-60 [21] = assay: Induction of apoptosis in human HL60 cells assessed as appearance of intact mitochondria in cytosol at 5 uM after 6 hrs using JC1 dye relative to control; format: functional; summary of the method: as §3
HL-60 [22] = assay: Induction of apoptosis in human HL60 cells assessed as appearance of intact mitochondria in cytosol at 5 uM after 18 hrs using JC1 dye relative to control; format: functional; summary of the method: as §3
[23] = Cytotoxicity against human 518A2 cells assessed as increase in ROS production at 5 uM after 72 hrs by NBT reduction assay relative to control; format: functional
Summary of the method: (§4)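 NBT assay. HL-60 cells (0.5×10⁶/mL) or trypsinised 518A2 cells (5×10⁴/mL) pre-incubated 24 h at 37 °C, then given compound at a final 5 µM for 24 or 72 h. Medium removed; cells incubated with 0.1% NBT for 1 h (HL-60) or 4 h (518A2). Diformazan dissolved in 2 M KOH/DMSO; A630 read against 405 nm. Given as % of untreated controls; double quadruplicates.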

HL-60 [24] = assay: Cytotoxicity against human HL60 cells assessed as increase in ROS production at 5 uM after 24 hrs by NBT reduction assay relative to control; format: functional; summary of the method: as §4

In the case of `COc1cccc2c1C(=O)c1c(O)c3c(c(O)c1C2=O)C[C@@](O)(/C(CO)=N/NC(=O)CCCCCCCCCCC(=O)O[C@@H]1C[C@H](C)CC[C@H]1C(C)C)C[C@@H]3O[C@H]1C[C@H](N)[C@H](O)[C@H](C)O1.Cl`, the Activity (Nucleic Acid) is reported as “Active”, the IC50 [1] is reported as 230 nM and the IC50 (HL-60 [2]) is reported as 300 nM. The IC50 (HL-60 [3]) was 250 nM, the IC50 (HL-60 [4]) was 110 nM and the IC50 [5] was 30500 nM. For the same compound, the IC50 [6] was 17100 nM, the IC50 [7] was 8800 nM and the IC50 (MCF7 [8]) was 7100 nM. For the same compound, the IC50 (MCF7 [9]) was 90 nM, the Activity [10] was 200 nM and the Activity (HL-60 [11]) was “Active”. The Activity (HL-60 [12]) was “Active”, the Activity (HL-60 [13]) was “Active” and the Activity (HL-60 [14]) was “Active”. For the same compound, the Activity (518A2 [15]) was “inactive”, the Activity (518A2 [16]) was “inactive” and the Activity (518A2 [17]) was “Active”. The Activity (HL-60 [18]) was “Active”, the Activity (518A2 [19]) was “Active” and the Activity (518A2 [20]) was 108%. The Activity (HL-60 [21]) was 90%, the Activity (HL-60 [22]) was 23% and the Activity [23] was 38.3%. For the same compound, the Activity (HL-60 [24]) was 3.8%.
